Data taken from ChEMBL document CHEMBL1949536, “Gliotoxin analogues from a marine-derived fungus, Penicillium sp., and their cytotoxic and histone methyltransferase inhibitory activities” (J Nat Prod, 2012).
Activity calls are given as the source filed them. The calls are words filed in the database; no cut-off is given here.

Tests used:
[1] = biological target: T1, Histone-lysine N-methyltransferase SETD7 (Homo sapiens) (UniProt Q8WTS6); experiment: Inhibition of HMT-set7/9 using S-adenosylmethionine and biotinylated H3 peptide at 100 uM after 1 hr
T1 sequence (whole entry): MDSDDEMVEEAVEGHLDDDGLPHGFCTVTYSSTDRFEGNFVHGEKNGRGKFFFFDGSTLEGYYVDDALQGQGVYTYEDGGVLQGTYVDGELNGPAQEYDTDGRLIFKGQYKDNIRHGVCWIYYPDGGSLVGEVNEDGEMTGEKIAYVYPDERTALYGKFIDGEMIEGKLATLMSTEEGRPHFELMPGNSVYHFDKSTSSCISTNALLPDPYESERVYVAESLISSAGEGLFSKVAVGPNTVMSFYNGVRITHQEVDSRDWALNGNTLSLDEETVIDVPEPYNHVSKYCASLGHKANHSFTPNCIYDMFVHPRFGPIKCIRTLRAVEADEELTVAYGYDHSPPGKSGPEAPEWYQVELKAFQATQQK
Procedure, shortened: (§1)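 GST-G9a (200 ng) or His-Set7/9 (931 ng) with BSA preincubated with compound (DMSO) in Tris-HCl pH 8.5 buffer with MgCl₂, KCl, 2-mercaptoethanol, sucrose, 1 h rt; then SAM (50 ng) and biotinylated H3 peptide (50 ng), 37 °C 2 h, boiled. Captured on streptavidin plate; G9a: anti-methylated-lysine antibody, Set7/9: anti-dimethyl-H3K4 antibody; HRP secondary, TMB, A650.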

[2] = tested on: P388; experiment: Cytotoxicity against mouse P388 cells after 96 hrs by MTT assay; assay type: functional, cell-based; conditions: P388, 96 h
Procedure, shortened: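 P388 cells grown in RPMI-1640 with 10% FBS, kanamycin and 2-hydroxyethyl disulfide at 37 °C, 5% CO2; seeded at 1 × 10⁴ cells/mL, test solution in RPMI-1640 added, 96 h incubation. MTT (1 mg/mL) added for 3 h, cells dissolved in DMSO after centrifugation; IC₅₀ determined.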

[3] = biological target: T2, Histone-lysine N-methyltransferase EHMT2 (Homo sapiens, UniProt Q96KQ7); experiment: Inhibition of HMT-G9a using S-adenosylmethionine and biotinylated H3 peptide after 1 hr; procedure, shortened: as §1
T2 sequence (Q96KQ7 whole entry): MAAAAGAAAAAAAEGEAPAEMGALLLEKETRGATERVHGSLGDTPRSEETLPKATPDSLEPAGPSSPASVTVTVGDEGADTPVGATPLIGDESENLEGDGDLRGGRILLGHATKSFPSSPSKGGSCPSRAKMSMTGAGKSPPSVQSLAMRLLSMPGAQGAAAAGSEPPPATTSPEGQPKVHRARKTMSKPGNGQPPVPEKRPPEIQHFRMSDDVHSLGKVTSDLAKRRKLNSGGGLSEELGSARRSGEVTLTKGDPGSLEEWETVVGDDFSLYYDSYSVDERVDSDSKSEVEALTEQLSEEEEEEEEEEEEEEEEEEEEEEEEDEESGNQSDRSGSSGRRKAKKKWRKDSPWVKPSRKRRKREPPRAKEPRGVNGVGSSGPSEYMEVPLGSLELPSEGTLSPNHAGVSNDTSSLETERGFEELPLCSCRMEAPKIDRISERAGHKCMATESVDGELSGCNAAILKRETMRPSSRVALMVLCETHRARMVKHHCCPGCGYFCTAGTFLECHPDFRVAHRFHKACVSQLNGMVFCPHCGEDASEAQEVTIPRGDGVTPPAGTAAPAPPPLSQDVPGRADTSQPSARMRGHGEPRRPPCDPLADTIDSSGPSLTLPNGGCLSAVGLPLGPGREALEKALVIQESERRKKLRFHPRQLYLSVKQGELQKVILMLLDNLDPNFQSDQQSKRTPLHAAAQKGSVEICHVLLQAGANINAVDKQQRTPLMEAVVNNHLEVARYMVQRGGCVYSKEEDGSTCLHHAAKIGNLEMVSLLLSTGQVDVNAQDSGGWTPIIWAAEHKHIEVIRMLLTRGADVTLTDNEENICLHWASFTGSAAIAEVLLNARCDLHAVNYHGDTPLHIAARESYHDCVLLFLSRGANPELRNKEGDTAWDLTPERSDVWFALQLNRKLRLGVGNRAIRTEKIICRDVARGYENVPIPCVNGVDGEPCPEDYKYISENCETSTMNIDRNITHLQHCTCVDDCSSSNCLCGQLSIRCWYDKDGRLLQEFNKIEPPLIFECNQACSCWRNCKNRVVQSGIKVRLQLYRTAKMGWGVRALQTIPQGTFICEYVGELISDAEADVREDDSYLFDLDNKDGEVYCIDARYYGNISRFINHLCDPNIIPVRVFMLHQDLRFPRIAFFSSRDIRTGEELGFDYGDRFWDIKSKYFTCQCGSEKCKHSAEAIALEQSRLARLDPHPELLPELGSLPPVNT

## CS[C@]1(CO)C(=O)N2[C@H]3C(=CC=C[C@@H]3O)C[C@@]2(SC)C(=O)N1C [BIS(DETHIO)BIS(METHYLTHIO)GLIOTOXIN]
[1]
  inhibition: inactive
[2]
  IC50: 0.11 µM
[3]
  IC50: > 100 µM

## CN1C(=O)[C@]23CC4=CC=C[C@H](O)[C@H]4N2C(=O)[C@@]1(CO)SSSS3 [GLIOTOXIN G]
[1]
  inhibition: inactive
[2]
  IC50: 0.02 µM
[3]
  IC50: 2.1 µM

## CN1C(=O)[C@]23Cc4cccc(O)c4N2C(=O)[C@@]1(CO)SS3
[1]
  inhibition: inactive
[2]
  IC50: 0.056 µM
[3]
  IC50: 2.6 µM

## C=C1C(=O)N2[C@H]3C(=CC=C[C@@H]3O)C[C@@]2(SC)C(=O)N1C
[1]
  inhibition: inactive
[2]
  IC50: 3.4 µM
[3]
  IC50: > 100 µM

## CN1C(=O)[C@]23Cc4ccccc4N2C(=O)[C@@]1(CO)SS3
[1]
  inhibition: inactive
[2]
  IC50: 0.058 µM
[3]
  IC50: 55 µM

## CN1C(=O)[C@]23CC4=CC=C[C@H](O)[C@H]4N2C(=O)[C@@]1(CO)SS3 [GLIOTOXIN]
[1]
  inhibition: inactive
[2]
  IC50: 0.024 µM
[3]
  IC50: 6.4 µM

## CS[C@]1(CO)C(=O)N2c3c(O)cccc3C[C@@]2(SC)C(=O)N1C [DEHYDROBIS(METHYLTHIO)GLIOTOXIN]
[1]
  inhibition: inactive
[2]
  IC50: 0.11 µM
[3]
  IC50: 58 µM
